One block for each compound: values may come before it. Calls of active or inactive are those of the source. The calls are words filed in the database; no cut-off is given here.
Assays:
Rattus norvegicus [1] = test: Compound was tested for antagonism of apomorphine-induced climbing behavior, after intraperitoneal dosing; 1-23; assay type: functional; details: ip
[2] = biological target: T1, 5-hydroxytryptamine receptor 1A (Rattus norvegicus, UniProt P19327); test: In vitro ability to inhibit [3H]8-OH-DPAT binding to 5-hydroxytryptamine 1A receptor of rat hippocampus ([…]) from 12 to 17; assay type: tissue-based
T1 sequence (P19327 whole entry): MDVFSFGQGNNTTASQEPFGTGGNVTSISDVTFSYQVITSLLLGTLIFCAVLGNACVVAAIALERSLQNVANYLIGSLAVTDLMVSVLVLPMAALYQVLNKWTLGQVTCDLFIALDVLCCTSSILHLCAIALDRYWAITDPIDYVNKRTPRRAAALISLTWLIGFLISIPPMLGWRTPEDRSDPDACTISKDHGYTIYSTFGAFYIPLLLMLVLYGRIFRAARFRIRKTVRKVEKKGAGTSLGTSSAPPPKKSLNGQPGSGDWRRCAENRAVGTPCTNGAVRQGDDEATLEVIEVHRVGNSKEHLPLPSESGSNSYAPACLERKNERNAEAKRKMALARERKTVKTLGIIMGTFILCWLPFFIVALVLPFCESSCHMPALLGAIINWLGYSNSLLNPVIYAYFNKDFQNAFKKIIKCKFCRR

Rattus norvegicus [3] = species on record: Rattus norvegicus; test: Anti-psychotic activity from the ability to block discrete trial conditioned avoidance response (CAR) of rats.; assay type: functional
How it was run: (§1)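 Discrete-trial conditioned avoidance in male CD rats kept at about 400–450 g body weight. Dosing was ip or po, 30 min before testing, with at least five rats per dose (20 or 40 mg/kg, or a dose range). Computer recorded intertrial, avoidance and escape responses and no-response trials. Avoidance-block trials were taken as % of total trials, with control avoidance set at 100%. AB50 came from a least-squares dose-effect regression line.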

[4] = biological target: T1, 5-hydroxytryptamine receptor 1A; test: In vitro ability to inhibit [3H]8-OH-DPAT binding to 5-hydroxytryptamine 1A receptor of rat hippocampus ([…]) from 391-841; assay type: tissue-based
[5] = Partition coefficient (logP); assay type: physicochemical; details: octanol/water
[6] = biological target: Adrenergic receptor alpha-2 (Rattus norvegicus) (UniProt P22086+P19328+P22909); test: Percent inhibition of Alpha-2 adrenergic receptor at 1 uM; assay type: protein assay
[7] = biological target: Adrenergic receptor alpha-1 (Rattus norvegicus) (UniProt P15823+P23944+P43140); test: Percent inhibition of Alpha-1 adrenergic receptor at 1 uM; assay type: protein assay
[8] = biological target: GABA-A receptor; anion channel (Rattus norvegicus) (UniProt O09028+P15431+P18506+P18508+P19969+P20236+P23574+P23576+P28471+P28473+P30191+P62813+P63079+P63138+Q91ZM7+Q9ES14); test: Percent inhibition of GABA-A benzodiazepine receptor at 1 uM; assay type: protein-complex assay
How it was run: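 Male Sprague-Dawley rat brain (cerebellum and pons-medulla removed) was homogenized in 0.32 M sucrose to give a 30000g pellet, resuspended in Tris-HCl pH 7.5. Membranes were incubated with 1.5×10^-9 M [³H]diazepam (2.0 mL final) for 30 min at 4 °C, GF/C filtered, washed ice-cold and scintillation counted. Nonspecific binding was taken with 3×10^-6 M cold diazepam. Drug was tested at 1 μM.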

[9] = biological target: Adrenergic receptor beta (Rattus norvegicus) (UniProt P18090+P10608+P26255); test: Percent inhibition of Beta adrenergic receptor at 1 uM; assay type: protein assay
Rattus norvegicus [10] = species on record: Rattus norvegicus; test: Percent inhibition of QNB receptor at 1 uM
Rattus norvegicus [11] = test: Compound was tested for antagonism of apomorphine-induced climbing behavior, after intraperitoneal dosing; 7-101; assay type: functional; details: ip
Rattus norvegicus [12] = test: Compound was tested for antagonism of apomorphine-induced stereotyped behavior, after intraperitoneal dosing; NA= Inactive; assay type: functional, organism-based
How it was run: (§2)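 High-dose apomorphine-induced stereotyped behavior procedure. Test agents were given ip at doses up to 60 mg/kg.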

Rattus norvegicus [13] = test: In vivo ability (10.0 mg/kg) was to antagonize serotonin syndrome; assay type: functional
Rattus norvegicus [14] = test: In vivo ability (40.0 mg/kg) was to elicit serotonin syndrome; assay type: functional
[15] = biological target: D(2) dopamine receptor (Rattus norvegicus) (UniProt P61169); test: In vitro percent inhibition of [3H]spiperone binding to Dopamine receptor D2 of rat limbic structures at 1 uM; assay type: tissue-based; details: Limbic system
[16] = biological target: T1, 5-hydroxytryptamine receptor 1A; test: In vitro ability to inhibit [3H]-8-OH-DPAT binding to 5-hydroxytryptamine 1A receptor of rat hippocampus and value ranges from 15 - 31; assay type: tissue-based
[17] = biological target: D(2) dopamine receptor (Rattus norvegicus) (UniProt P61169); test: Inhibition of [3H]-spiperone binding to dopamine receptor D2 of rat limbic structures at 1 uM.; details: Limbic system
Rattus norvegicus [18] = test: Compound was tested for antagonism of apomorphine-induced climbing behavior, after intraperitoneal dosing.; assay type: functional; details: ip
Rattus norvegicus [19] = test: Compound was tested for antagonism of apomorphine-induced stereotyped behavior, after intraperitoneal dosing and value ranges from 37.28 - 52.78; assay type: functional; details: ip; how it was run: as §2
D(2) dopamine receptor = D(2) dopamine receptor (Rattus norvegicus, UniProt P61169); test: In vitro ability to inhibit [3H]spiperone binding to Dopamine receptor D2 of rat limbic structures.; assay type: tissue-based, Limbic system
Rattus norvegicus [20] = species on record: Rattus norvegicus; test: Anti psychotic activity was evaluated from the ability to block discrete trial conditioned avoidance response (CAR) of rats (95%CI) from 37-73; assay type: functional; how it was run: as §1
[21] = biological target: T2, 5-hydroxytryptamine receptor 1A (Rattus norvegicus) (UniProt P19327); test: In vitro ability to inhibit [3H]8-OH-DPAT binding to 5-hydroxytryptamine 1A receptor of rat hippocampus at 1 uM; assay type: tissue-based
T2 sequence (whole entry): T1 sequence (P19327 whole entry)

[22] = biological target: D(2) dopamine receptor (Rattus norvegicus) (UniProt P61169); test: Inhibition of [3H]spiperone binding to Dopamine receptor D2 of rat limbic structures; assay type: tissue-based; set-up: concentration or dose not given beside the values; details: Limbic system, concentration not given here
Rattus norvegicus [23] = species on record: Rattus norvegicus; test: Anti psychotic activity was evaluated from the ability to block discrete trial conditioned avoidance response (CAR) of rats and value ranges from 37 - 73; assay type: functional; how it was run: as §1
[24] = biological target: T1, 5-hydroxytryptamine receptor 1A; test: In vitro ability to inhibit [3H]8-OH-DPAT binding to 5-hydroxytryptamine 1A receptor of rat hippocampus and the value ranges from 12 to 20.; assay type: tissue-based
Rattus norvegicus [25] = species on record: Rattus norvegicus; test: Anti psychotic activity was evaluated from the ability to block discrete trial conditioned avoidance response (CAR) of rats, value ranges from 32-71.; assay type: functional; how it was run: as §1
[26] = biological target: T1, 5-hydroxytryptamine receptor 1A; test: In vitro ability to inhibit [3H]8-OH-DPAT binding to 5-hydroxytryptamine 1A receptor of rat hippocampus and value ranges from 6 - 13; assay type: tissue-based
[27] = biological target: T1, 5-hydroxytryptamine receptor 1A; test: In vitro ability to inhibit [3H]8-OH-DPAT binding to 5-hydroxytryptamine 1A receptor of rat hippocampus and the value ranges from 245 to 736; assay type: tissue-based
Rattus norvegicus [28] = species on record: Rattus norvegicus; test: Antipsychotic activity was evaluated from the ability to block discrete trial conditioned avoidance response (CAR) of rats; assay type: functional; how it was run: as §1
[29] = biological target: T1, 5-hydroxytryptamine receptor 1A; test: In vitro ability to inhibit [3H]8-OH-DPAT binding to 5-hydroxytryptamine 1A receptor of rat hippocampus and the value ranges from 48 to 59; assay type: tissue-based

D(2) dopamine receptor (Rattus norvegicus), sequence (P61169 whole entry): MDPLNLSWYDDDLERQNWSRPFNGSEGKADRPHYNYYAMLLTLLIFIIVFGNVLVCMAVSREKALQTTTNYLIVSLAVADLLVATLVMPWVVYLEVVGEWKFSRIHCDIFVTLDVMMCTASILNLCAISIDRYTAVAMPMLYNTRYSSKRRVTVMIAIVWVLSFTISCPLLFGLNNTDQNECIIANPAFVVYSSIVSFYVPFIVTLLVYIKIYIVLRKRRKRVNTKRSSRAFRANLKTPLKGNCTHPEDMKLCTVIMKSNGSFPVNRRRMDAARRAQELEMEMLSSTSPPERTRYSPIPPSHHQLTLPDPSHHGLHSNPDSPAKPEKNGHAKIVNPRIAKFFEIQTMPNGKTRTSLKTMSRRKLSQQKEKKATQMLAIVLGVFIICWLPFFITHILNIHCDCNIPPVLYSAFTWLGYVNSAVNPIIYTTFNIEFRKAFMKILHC
D(2) dopamine receptor, sequence (P61169 whole entry): as above

SMILES: CN1CCN(C2=Nc3cc(Cl)ccc3Nc3ccccc32)CC1 [CLOZAPINE]
ED50 (Rattus norvegicus [1]): 4.55 mg/kg

SMILES: Cl.Cl.O=C1C2C3CCC(O3)C2S(=O)(=O)N1CCCCN1CCN(c2cccc(C(F)(F)F)c2)CC1 (centres undefined)
Ki [16]: 22 nM
inhibition [17]: 0%
AB50 (Rattus norvegicus [3]): 40 mg/kg
ED50 (Rattus norvegicus [18]): 11.5 mg/kg
ED50 (Rattus norvegicus [19]): 44.4 mg/kg

SMILES: Cl.Cl.O=C1C2C3CCC(C3)C2S(=O)(=O)N1CCCCN1CCN(c2cccc(C(F)(F)F)c2)CC1 (centres undefined)
Ki [24]: 16 nM
inhibition [22]: 97%
AB50 (Rattus norvegicus [25]): 43 mg/kg

SMILES: Cl.Cl.O=C1c2ccccc2S(=O)(=O)N1CCCCN1CCN(c2cnccn2)CC1
Ki [26]: 9 nM
inhibition [17]: 43%
AB50 (Rattus norvegicus [3]): 40 mg/kg

SMILES: Cl.Cl.O=C1C2C3C=CC(C3)C2S(=O)(=O)N1CCCCN1CCN(c2ncccn2)CC1 (centres undefined)
Ki [27]: 434 nM
AB50 (Rattus norvegicus [28]): 45 mg/kg

SMILES: Cl.Cl.O=C1C2C3CCC(C3)C2S(=O)(=O)N1CCCCN1CCN(c2ncccn2)CC1 (centres undefined)
Ki [29]: 53 nM
logP [5]: 1.72
inhibition [22]: 36%
AB50 (Rattus norvegicus [3]): 40 mg/kg

More lines, main results first:

Ki [2]: 14 nM
SMILES: Cl.O=C1C2C3C=CC(C4CC34)C2S(=O)(=O)N1CCCCN1CCN(c2cncc(Cl)n2)CC1 (centres undefined)
AB50 (Rattus norvegicus [3]): 40 mg/kg

Ki [4]: 550 nM
logP [5]: 1.64
inhibition [6]: 21%
inhibition [7]: 6%
inhibition [8]: 0%
inhibition [9]: 8%
inhibition (Rattus norvegicus [10]): 0%
inhibition [15]: 36%
SMILES: Cl.O=C1C2C3CCC(O3)C2S(=O)(=O)N1CCCCN1CCN(c2cncc(Cl)n2)CC1 (centres undefined)
AB50 (Rattus norvegicus [3]): 34 mg/kg
ED50 (Rattus norvegicus [11]): 27 mg/kg
ED50 (Rattus norvegicus [12]): inactive
Mean (Rattus norvegicus [13]): 12.3
Mean (Rattus norvegicus [14]): 2.1

Ki (D(2) dopamine receptor): 3300 nM
SMILES: Cl.O=C1C2C3CCC(O3)C2S(=O)(=O)N1CCCCN1CCN(c2nccnc2Cl)CC1 (centres undefined)
AB50 (Rattus norvegicus [20]): 48 mg/kg

inhibition [21]: 25%
logP [5]: 1.14
inhibition [22]: 0%
SMILES: Cl.Cl.O=C1C2C3CCC(O3)C2S(=O)(=O)N1CCCCN1CCN(c2cnccn2)CC1 (centres undefined)
AB50 (Rattus norvegicus [23]): 48 mg/kg

From ChEMBL document CHEMBL1124456, “Synthesis and structure-activity relationship of substituted tetrahydro- and hexahydro-1,2-benzisothiazol-3-one 1,1-dioxides and thiadiazinones: potential anxiolytic agents” (J Med Chem, 1989)
